Experimental data: ChEMBL document CHEMBL5537124, “Unexpected rearrangement of ivermectin in the synthesis of new derivatives with trypanocidal and antiplasmodial activities” (Eur J Med Chem, 2024)
pEC50, pIC50: −log10 of the molar value.

Assays:
[1] = test system: Trypanosoma brucei brucei; test: Trypanocidal activity against Trypanosoma brucei brucei 221a assessed as parasite growth inhibition measured after 24 hrs by resazurin dye based microplate reader analysis; assay type: functional
In short: (§1)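 Seeded at 1 × 10^4 mL-1 (T. b. brucei) or 5 × 10^4 mL-1 (HL-60) in Baltz medium with 16.7 % bovine serum and 0.9 % DMSO. Test compounds given as tenfold dilutions from 100 μM to 1 nM. Incubated at 37 °C, 5 % CO2. Resazurin added after 24 h, then a further 48 h. Absorbance read at 570/630 nm. GI50 obtained by linear interpolation; mean ± SD of three independent experiments.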

[2] = Selectivity index, ratio of GI50 for human HL-60 cells to GI50 for Trypanosoma brucei brucei 221a; assay type: toxicity; conditions: for selectivity ratio: HL-60 cells versus Trypanosoma brucei brucei 221a, read-out: RatioGI50
In short: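 Ratio of GI50 for HL-60 to GI50 for T. b. brucei, both from the resazurin growth assay.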

Plasmodium berghei = test: Antiplasmodial activity against luciferase-expressing Plasmodium berghei infected in human Huh-7 cells assessed as reduction in parasitic load pretreated for 1 hr with cells followed by parasite infection and measured 48 hrs post infection by firefly luciferase assay; assay type: functional, organism-based
In short: (§2)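 Huh7 hepatoma cells in RPMI-1640 with 10 % FCS, seeded at 1 × 10^4 per well and left overnight. Seven compound concentrations, serially diluted from 10 mM DMSO stocks, applied 1 h before infection; DMSO vehicle control. PbGFP-Luciferase sporozoites from An. stephensi salivary glands added 1:1, plates spun 1800 × g for 5 min. Confluency by AlamarBlue at 46 hpi; parasite load by firefly luciferase at 48 hpi. IC50 from nonlinear regression.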

Huh-7 = test: Cytotoxicity against human Huh-7 cells infected with luciferase-expressing Plasmodium berghei assessed as effect on cell confluency pretreated for 1 hr followed by parasite infection and measured 46 hrs post infection by alamar blue staining based analysis; assay type: toxicity; conditions: huh-7, 47 h; in short: as §2
HL-60 = test: Cytotoxicity against human HL-60 cells assessed as cell growth inhibition measured after 24 hrs by resazurin dye based microplate reader analysis; assay type: toxicity; conditions: hl-60, 24 h; in short: as §1
Trypanosoma cruzi = test: Antitrypanosomal activity against trypomastigote form of Trypanosoma cruzi Dm28c expressing beta-galactosidase using chlorophenol red beta-D-galactopyranoside as enzyme substrate measured after 24 hrs by colorimetric analysis; assay type: functional, organism-based

Molecule `CCCCCCCCCC(=O)N[C@H]1/C(C)=C/C[C@@H]2C[C@@H](C[C@]3(CC[C@H](C)[C@@H]([C@@H](C)CC)O3)O2)OC(=O)[C@@H]2C=C(C)[C@@H](O)[C@H]3OC/C(=C\C=C\[C@@H]1C)[C@]32O` has a GI50 [1] of 9.3 µM and a selectivity ratio [2] of 3.2.
With `CCCCCCCCCC(=O)N[C@H]1/C(C)=C/C[C@@H]2C[C@@H](C[C@]3(CC[C@H](C)[C@@H]([C@@H](C)CC)O3)O2)OC(=O)C2=C[C@@](C)(O)[C@@H](O)[C@H]3OC/C(=C\C=C\[C@@H]1C)[C@@]23O` the GI50 [1] was 4.1 µM and the selectivity ratio [2] was 7.8.
In the case of `CCC(=O)N[C@H]1/C(C)=C/C[C@@H]2C[C@@H](C[C@]3(CC[C@H](C)[C@@H]([C@@H](C)CC)O3)O2)OC(=O)C2=C[C@@](C)(O)[C@@H](O)[C@H]3OC/C(=C\C=C\[C@@H]1C)[C@@]23O`, the GI50 [1] was 8.1 µM and the selectivity ratio [2] was 4.3.
In the case of `CC[C@H](C)[C@H]1O[C@]2(CC[C@@H]1C)C[C@@H]1C[C@@H](C/C=C(\C)[C@@H](O[C@H]3C[C@H](OC)[C@@H](O[C@H]4C[C@H](OC)[C@@H](O)[C@H](C)O4)[C@H](C)O3)[C@@H](C)/C=C/C=C3\CO[C@@H]4[C@H](O)[C@](C)(O)C=C(C(=O)O1)[C@]34O)O2`, the GI50 [1] was 20 µM, the selectivity ratio [2] was 1.6 and the pIC50 (Plasmodium berghei; Plasmodium berghei, Huh-7) was 5.33. For the same molecule, the Activity (Huh-7) was “Non-Toxic”.
In the case of `CC[C@H](C)[C@H]1O[C@]2(CC[C@@H]1C)C[C@@H]1C[C@@H](C/C=C(\C)[C@H](NC(=O)c3ccc(OC)c(O)c3)[C@@H](C)/C=C/C=C3\CO[C@@H]4[C@H](O)[C@](C)(O)C=C(C(=O)O1)[C@]34O)O2`, the GI50 [1] was 4.1 µM and the selectivity ratio [2] was 8.
Work on `CC[C@H](C)[C@H]1O[C@]2(CC[C@@H]1C)C[C@@H]1C[C@@H](C/C=C(\C)[C@H](NC(=O)C(C)C)[C@@H](C)/C=C/C=C3\CO[C@@H]4[C@H](O)C(C)=C[C@@H](C(=O)O1)[C@]34O)O2` yielded a GI50 [1] of 10.2 µM and a selectivity ratio [2] of 3.3.
Molecule `CC[C@H](C)[C@H]1O[C@]2(CC[C@@H]1C)C[C@@H]1C[C@@H](C/C=C(\C)[C@@H](O)[C@@H](C)/C=C/C=C3\CO[C@@H]4[C@H](O)[C@](C)(O)C=C(C(=O)O1)[C@]34O)O2` has a GI50 [1] of 12.1 µM, a selectivity ratio [2] of 2.6 and a pIC50 (Plasmodium berghei; Plasmodium berghei, Huh-7) of 5.54. The Activity (Huh-7) was “Non-Toxic”.
Work on IVERMECTIN [listing 1 of 2 here] yielded a GI50 [1] of 14.6 µM.
`CC[C@H](C)[C@H]1O[C@]2(CC[C@@H]1C)C[C@@H]1C[C@@H](C/C=C(\C)[C@@H](O)[C@@H](C)/C=C/C=C3\CO[C@@H]4[C@H](O)C(C)=C[C@@H](C(=O)O1)[C@]34O)O2` [IVM AGLYCONE] gave a GI50 [1] of 6.1 µM, a selectivity ratio [2] of 5.8 and a pIC50 (Plasmodium berghei; Plasmodium berghei, Huh-7) of 5.26. The Activity (Huh-7) was “Non-Toxic”.
In the case of `CC[C@H](C)[C@H]1O[C@]2(CC[C@@H]1C)C[C@@H]1C[C@@H](C/C=C(\C)[C@H](NC(=O)c3ccc(OC)c(OC)c3)[C@@H](C)/C=C/C=C3\CO[C@@H]4[C@H](O)C(C)=C[C@@H](C(=O)O1)[C@]34O)O2`, the GI50 [1] was 5.8 µM and the selectivity ratio [2] was 5.6.
Work on IVERMECTIN [listing 2 of 2 here] yielded a GI50 (HL-60) of 31.3 µM, a RatioGI50 [2] of 2.1 and a pIC50 (Plasmodium berghei; huh-7) of 6.04. The Activity (Huh-7) was “Non-Toxic” and the pEC50 (Trypanosoma cruzi) was 4.98.
`CC[C@H](C)[C@H]1O[C@]2(CC[C@@H]1C)C[C@@H]1C[C@@H](C/C=C(\C)[C@H](NC(=O)C34CC5CC(CC(C5)C3)C4)[C@@H](C)/C=C/C=C3\CO[C@@H]4[C@H](O)C(C)=C[C@@H](C(=O)O1)[C@]34O)O2` showed a GI50 [1] of 19.1 µM and a selectivity ratio [2] of 1.6.
Molecule `CC[C@H](C)[C@H]1O[C@]2(CC[C@@H]1C)C[C@@H]1C[C@@H](C/C=C(\C)[C@H](NC(=O)c3ccc(OC)c(OC)c3)[C@@H](C)/C=C/C=C3\CO[C@@H]4[C@H](O)[C@](C)(O)C=C(C(=O)O1)[C@]34O)O2` has a GI50 [1] of 5 µM and a selectivity ratio [2] of 6.4.
Work on `CC[C@H](C)[C@H]1O[C@]2(CC[C@@H]1C)C[C@@H]1C[C@@H](C/C=C(\C)[C@H](NC(=O)C(C)C)[C@@H](C)/C=C/C=C3\CO[C@@H]4[C@H](O)[C@](C)(O)C=C(C(=O)O1)[C@]34O)O2` yielded a GI50 [1] of 6.6 µM and a selectivity ratio [2] of 5.1.
`CC[C@H](C)[C@H]1O[C@]2(CC[C@@H]1C)C[C@@H]1C[C@@H](C/C=C(\C)[C@H](NC(=O)c3ccccc3)[C@@H](C)/C=C/C=C3\CO[C@@H]4[C@H](O)[C@](C)(O)C=C(C(=O)O1)[C@]34O)O2` gave a GI50 [1] of 4.3 µM and a selectivity ratio [2] of 7.
For `CC[n+]1c(-c2ccccc2)c2cc(N)ccc2c2ccc(N)cc21` [HOMIDIUM BROMIDE], the GI50 [1] was 0.086 µM and the selectivity ratio [2] was 67.4.
`CC[C@H](C)[C@H]1O[C@]2(CC[C@@H]1C)C[C@@H]1C[C@@H](C/C=C(\C)[C@H](NC(=O)c3ccccc3)[C@@H](C)/C=C/C=C3\CO[C@@H]4[C@H](O)C(C)=C[C@@H](C(=O)O1)[C@]34O)O2` gave a GI50 [1] of 8.6 µM and a selectivity ratio [2] of 3.6.
`CC[C@H](C)[C@H]1O[C@]2(CC[C@@H]1C)C[C@@H]1C[C@@H](C/C=C(\C)[C@H](NC(=O)CCl)[C@@H](C)/C=C/C=C3\CO[C@@H]4[C@H](O)[C@](C)(O)C=C(C(=O)O1)[C@]34O)O2` gave a GI50 [1] of 0.064 µM and a selectivity ratio [2] of 67.2.
Work on `CC[C@H](C)[C@H]1O[C@]2(CC[C@@H]1C)C[C@@H]1C[C@@H](C/C=C(\C)[C@H](NC(C)=O)[C@@H](C)/C=C/C=C3\CO[C@@H]4[C@H](O)C(C)=C[C@@H](C(=O)O1)[C@]34O)O2` yielded a GI50 [1] of 5.5 µM, a selectivity ratio [2] of 5.8 and a pIC50 (Plasmodium berghei; Plasmodium berghei, Huh-7) of 5.82. For the same molecule, the Activity (Huh-7) was “Non-Toxic”.
`CC[C@H](C)[C@H]1O[C@]2(CC[C@@H]1C)C[C@@H]1C[C@@H](C/C=C(\C)[C@H](NC(=O)c3ccc(OC)c(O)c3)[C@@H](C)/C=C/C=C3\CO[C@@H]4[C@H](O)C(C)=C[C@@H](C(=O)O1)[C@]34O)O2` showed a GI50 [1] of 3.9 µM and a selectivity ratio [2] of 8.2.
Molecule `CC[C@H](C)[C@H]1O[C@]2(CC[C@@H]1C)C[C@@H]1C[C@@H](C/C=C(\C)[C@H](NC(=O)c3ccco3)[C@@H](C)/C=C/C=C3\CO[C@@H]4[C@H](O)[C@](C)(O)C=C(C(=O)O1)[C@]34O)O2` has a GI50 [1] of 4.7 µM and a selectivity ratio [2] of 7.
Molecule `CC[C@H](C)[C@H]1O[C@]2(CC[C@@H]1C)C[C@@H]1C[C@@H](C/C=C(\C)[C@H](NC(=O)C34CC5CC(CC(C5)C3)C4)[C@@H](C)/C=C/C=C3\CO[C@@H]4[C@H](O)[C@](C)(O)C=C(C(=O)O1)[C@]34O)O2` has a GI50 [1] of 3 µM and a selectivity ratio [2] of 10.3.
For `CC[C@H](C)[C@H]1O[C@]2(CC[C@@H]1C)C[C@@H]1C[C@@H](C/C=C(\C)[C@H](NC(=O)c3ccco3)[C@@H](C)/C=C/C=C3\CO[C@@H]4[C@H](O)C(C)=C[C@@H](C(=O)O1)[C@]34O)O2`, the GI50 [1] was 10.2 µM and the selectivity ratio [2] was 3.1.
Molecule `CCC(=O)N[C@H]1/C(C)=C/C[C@@H]2C[C@@H](C[C@]3(CC[C@H](C)[C@@H]([C@@H](C)CC)O3)O2)OC(=O)[C@@H]2C=C(C)[C@@H](O)[C@H]3OC/C(=C\C=C\[C@@H]1C)[C@]32O` has a GI50 [1] of 7.4 µM and a selectivity ratio [2] of 4.3.
In the case of `CC[C@H](C)[C@H]1O[C@]2(CC[C@@H]1C)C[C@@H]1C[C@@H](C/C=C(\C)[C@H](NC(=O)CCl)[C@@H](C)/C=C/C=C3\CO[C@@H]4[C@H](O)C(C)=C[C@@H](C(=O)O1)[C@]34O)O2`, the GI50 [1] was 0.063 µM and the selectivity ratio [2] was 47.6.
For `CC[C@H](C)[C@H]1O[C@]2(CC[C@@H]1C)C[C@@H]1C[C@@H](C/C=C(\C)[C@H](NC(=O)COC)[C@@H](C)/C=C/C=C3\CO[C@@H]4[C@H](O)[C@](C)(O)C=C(C(=O)O1)[C@]34O)O2`, the GI50 [1] was 18.2 µM and the selectivity ratio [2] was 1.8.
`CC[C@H](C)[C@H]1O[C@]2(CC[C@@H]1C)C[C@@H]1C[C@@H](C/C=C(\C)[C@H](NC(=O)COC)[C@@H](C)/C=C/C=C3\CO[C@@H]4[C@H](O)C(C)=C[C@@H](C(=O)O1)[C@]34O)O2` showed a GI50 [1] of 14.4 µM and a selectivity ratio [2] of 2.3.
`CC[C@H](C)[C@H]1O[C@]2(CC[C@@H]1C)C[C@@H]1C[C@@H](C/C=C(\C)[C@H](NC(C)=O)[C@@H](C)/C=C/C=C3\CO[C@@H]4[C@H](O)[C@](C)(O)C=C(C(=O)O1)[C@]34O)O2` showed a GI50 [1] of 7.5 µM, a selectivity ratio [2] of 4.5 and a pIC50 (Plasmodium berghei; Plasmodium berghei, Huh-7) of 6.42. The Activity (Huh-7) was “Non-Toxic”.
`Cc1ccc(C(=O)Nc2ccc(S(=O)(=O)O)c3cc(S(=O)(=O)O)cc(S(=O)(=O)O)c23)cc1NC(=O)c1cccc(NC(=O)Nc2cccc(C(=O)Nc3cc(C(=O)Nc4ccc(S(=O)(=O)O)c5cc(S(=O)(=O)O)cc(S(=O)(=O)O)c45)ccc3C)c2)c1` [SURAMIN] showed a GI50 [1] of 0.036 µM and a selectivity ratio [2] greater than 2780.
